Experimental data published in ChEMBL document CHEMBL1136016, “Synthesis, biological activity, and molecular modeling investigation of new pyrazolo[4,3-e]-1,2,4-triazolo[1,5-c]pyrimidine derivatives as human A(3) adenosine receptor antagonists” (J Med Chem, 2002).
One block for each compound: values may come before it.

Legend:
[1] = target: Adenosine receptors; A1 & A3 (Homo sapiens) (UniProt P30542+P0DMS8); assay: Selectivity ratio (hA1/hA3); assay type: protein assay
[2] = target: Adenosine receptors; A2b & A3 (Homo sapiens) (UniProt P29275+P0DMS8); assay: Selectivity ratio (h2B/hA3); assay type: protein assay
[3] = target: T1, Adenosine receptor A2b (Homo sapiens, UniProt P29275); assay: Displacement of [3H]DPCPX from human Adenosine A2B receptor expressed in HEK293 cells; range 43-58; assay type: cell-based
T1 sequence (P29275 whole entry): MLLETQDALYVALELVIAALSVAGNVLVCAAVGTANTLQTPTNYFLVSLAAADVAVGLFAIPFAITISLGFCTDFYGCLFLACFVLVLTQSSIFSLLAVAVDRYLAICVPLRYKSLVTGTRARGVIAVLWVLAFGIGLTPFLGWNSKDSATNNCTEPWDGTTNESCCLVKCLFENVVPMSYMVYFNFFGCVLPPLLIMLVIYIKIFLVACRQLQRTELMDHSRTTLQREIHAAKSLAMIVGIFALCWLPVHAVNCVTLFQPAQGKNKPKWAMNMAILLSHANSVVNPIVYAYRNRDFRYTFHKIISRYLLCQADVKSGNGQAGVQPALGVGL
Summary of the method: (§1)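 HEK-293 membranes expressing the human receptor were incubated 60 min at 25 °C. Six to eight test concentrations were used. Nonspecific binding was set with NECA. n = 3-6.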

[4] = target: T2, Adenosine receptor A2a (Homo sapiens, UniProt P29274); assay: Displacement of [3H]SCH-58261 from human Adenosine A2A receptor expressed in HEK293 cells; range 102-215; assay type: cell-based
[5] = target: T3, Adenosine receptor A3 (Homo sapiens, UniProt P0DMS8); assay: Displacement of [3H]MRE3008-F20 from human Adenosine A3 receptor expressed in HEK cells; range 0.12-0.37; assay type: cell-based, HEK293
T3 sequence (P0DMS8 whole entry): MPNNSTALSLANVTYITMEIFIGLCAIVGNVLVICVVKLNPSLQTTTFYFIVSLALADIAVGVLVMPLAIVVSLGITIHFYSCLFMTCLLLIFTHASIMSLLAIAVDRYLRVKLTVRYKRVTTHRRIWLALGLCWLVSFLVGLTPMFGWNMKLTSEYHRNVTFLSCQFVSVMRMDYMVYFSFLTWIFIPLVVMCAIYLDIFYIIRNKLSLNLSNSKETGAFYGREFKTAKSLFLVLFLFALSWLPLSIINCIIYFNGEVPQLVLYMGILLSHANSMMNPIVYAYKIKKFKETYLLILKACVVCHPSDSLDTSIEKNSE

[6] = target: T4, Adenosine receptor A1 (Homo sapiens, UniProt P30542); assay: Displacement of [3H]DPCPX from human Adenosine A1 receptor expressed in CHO cells; range 358-468; assay type: cell-based
T4 sequence (P30542 whole entry): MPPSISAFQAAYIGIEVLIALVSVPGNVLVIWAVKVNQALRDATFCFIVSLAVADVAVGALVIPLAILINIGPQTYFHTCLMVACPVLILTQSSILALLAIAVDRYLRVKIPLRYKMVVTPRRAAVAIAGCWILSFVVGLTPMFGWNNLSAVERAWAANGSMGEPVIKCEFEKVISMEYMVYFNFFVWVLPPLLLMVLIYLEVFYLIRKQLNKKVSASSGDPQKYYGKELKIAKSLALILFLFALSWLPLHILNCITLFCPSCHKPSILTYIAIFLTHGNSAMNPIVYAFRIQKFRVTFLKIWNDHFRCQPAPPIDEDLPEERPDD

[7] = target: T4, Adenosine receptor A1; assay: Displacement of [3H]DPCPX from human Adenosine A1 receptor expressed in CHO cells; range 216-412; assay type: cell-based
Summary of the method: (§2)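 Human recombinant A1 receptor in CHO cell membranes, resuspended in 50 mM Tris HCl pH 7.4. Displacement run 120 min at 25 °C with 1 nM [3H]DPCPX, 50 µg protein per assay, and at least six to eight test concentrations. Nonspecific binding defined with CHA. Bound and free separated on glass-fiber filters; filter radioactivity counted. n = 3-6.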

[8] = target: T1, Adenosine receptor A2b; assay: Displacement of [3H]DPCPX from human Adenosine A2B receptor expressed in HEK293 cells; range 162-237; assay type: cell-based
Summary of the method: (§3)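 Membranes from HEK-293 cells with human recombinant A2B receptor. Incubation 60 min at 25 °C in 50 mM Tris HCl, 10 mM MgCl2, 1 mM EDTA, 0.1 mM benzamidine, pH 7.4, with 2 IU/mL adenosine deaminase and 40 nM [3H]DPCPX. At least six to eight test concentrations. Nonspecific binding defined with NECA. n = 3-6.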

[9] = target: T2, Adenosine receptor A2a; assay: Displacement of [3H]SCH-58261 from human Adenosine A2A receptor expressed in HEK293 cells; range 108-163; assay type: cell-based
[10] = target: T3, Adenosine receptor A3; assay: biochemical
[11] = target: T3, Adenosine receptor A3; assay: Inhibition of IB-MECA agonist-mediated cAMP production in CHO cell membranes expressing human Adenosine A3 receptor; range 2.7-7.8; assay type: functional, cell-based
[12] = target: T4, Adenosine receptor A1; assay: Displacement of [3H]DPCPX from human Adenosine A1 receptor expressed in CHO cells; range 601-888; assay type: cell-based; summary of the method: as §2
[13] = target: T2, Adenosine receptor A2a; assay: Displacement of [3H]SCH-58261 from human Adenosine A2A receptor expressed in HEK293 cells; range 93-130; assay type: cell-based
[14] = target: T1, Adenosine receptor A2b; assay: Displacement of [3H]DPCPX from human Adenosine A2B receptor expressed in HEK293 cells; range 244-373; assay type: cell-based; summary of the method: as §1
[15] = target: T3, Adenosine receptor A3; assay: biochemical; remark: listed apart in the source
[16] = target: T1, Adenosine receptor A2b; assay: Displacement of [3H]DPCPX from human Adenosine A2B receptor expressed in HEK293 cells; range 105-170; assay type: cell-based
Summary of the method: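 Competition binding on membranes of HEK-293 cells carrying recombinant human A2B receptor. Incubation 60 min at 25 °C in 50 mM Tris HCl pH 7.4 with 10 mM MgCl2, 1 mM EDTA, 0.1 mM benzamidine and 2 IU/mL adenosine deaminase. Radioligand 40 nM [3H]DPCPX, at least six to eight test concentrations. NECA defined nonspecific binding. Bound ligand separated on glass-fibre filters and counted; n = 3-6.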

[17] = target: T4, Adenosine receptor A1; assay: Displacement of [3H]DPCPX from human Adenosine A1 receptor expressed in CHO cells; range 264-463; assay type: cell-based
Summary of the method: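 Competition binding on membranes of CHO cells stably expressing human A1 receptor, resuspended in 50 mM Tris HCl pH 7.4. Incubation 120 min at 25 °C with 1 nM [3H]DPCPX, 50 µg protein per assay and at least six to eight test concentrations. CHA defined nonspecific binding. Bound ligand separated on glass-fibre filters and counted; n = 3-6.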

[18] = target: T3, Adenosine receptor A3; assay: Displacement of [3H]MRE3008-F20 from human Adenosine A3 receptor expressed in HEK cells; range 0.61-0.84; assay type: cell-based, HEK293
[19] = target: T2, Adenosine receptor A2a; assay: Displacement of [3H]SCH-58261 from human Adenosine A2A receptor expressed in HEK293 cells; range 25-40; assay type: cell-based
[20] = target: T2, Adenosine receptor A2a; assay: Displacement of [3H]SCH-58261 from human Adenosine A2A receptor expressed in HEK293 cells; range 134-190; assay type: cell-based
[21] = target: T1, Adenosine receptor A2b; assay: Displacement of [3H]DPCPX from human Adenosine A2B receptor expressed in HEK293 cells; range 68-105; assay type: cell-based; summary of the method: as §3
[22] = target: T3, Adenosine receptor A3; assay: biochemical; remark: listed apart in the source
[23] = target: T4, Adenosine receptor A1; assay: Displacement of [3H]DPCPX from human Adenosine A1 receptor expressed in CHO cells; range 330-486; assay type: cell-based
[24] = target: T3, Adenosine receptor A3; assay: Inhibition of IB-MECA agonist-mediated cAMP production in CHO cell membranes expressing human Adenosine A3 receptor; range 2.0-4.3; assay type: functional, cell-based
[25] = target: T1, Adenosine receptor A2b; assay: Displacement of [3H]DPCPX from human Adenosine A2B receptor expressed in HEK293 cells; range 183-278; assay type: cell-based; summary of the method: as §3
[26] = target: T3, Adenosine receptor A3; assay: Displacement of [3H]MRE3008-F20 from human Adenosine A3 receptor expressed in HEK cells; range 0.28-0.41; assay type: cell-based, HEK293
[27] = target: T4, Adenosine receptor A1; assay: Displacement of [3H]DPCPX from human Adenosine A1 receptor expressed in CHO cells; range 262-814; assay type: cell-based; conditions: in the assay text read “range 602-814” for “range 262-814”; summary of the method: as §2
[28] = target: T2, Adenosine receptor A2a; assay: Displacement of [3H]SCH-58261 from human Adenosine A2A receptor expressed in HEK293 cells; range 103-140; assay type: cell-based

T2 sequence (P29274 whole entry): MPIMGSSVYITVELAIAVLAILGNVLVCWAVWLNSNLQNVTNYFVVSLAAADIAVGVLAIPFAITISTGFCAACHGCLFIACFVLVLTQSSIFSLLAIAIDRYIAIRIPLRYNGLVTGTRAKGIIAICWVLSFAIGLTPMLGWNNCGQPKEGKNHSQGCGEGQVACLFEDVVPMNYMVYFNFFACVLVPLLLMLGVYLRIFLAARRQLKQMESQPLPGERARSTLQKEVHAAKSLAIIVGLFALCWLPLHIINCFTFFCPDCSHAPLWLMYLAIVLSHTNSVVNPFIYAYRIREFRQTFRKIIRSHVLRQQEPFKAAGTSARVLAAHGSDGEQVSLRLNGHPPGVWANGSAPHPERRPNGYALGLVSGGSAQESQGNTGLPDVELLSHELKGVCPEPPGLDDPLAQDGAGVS

Structure (SMILES): CCn1cc2c(nc(NC(=O)Nc3ccccc3OC)n3nc(-c4ccco4)nc23)n1
Ratio [1]: 536
Ratio [2]: 350
Ki [7]: 300 nM
Ki [8]: 196 nM
Ki [9]: 133 nM
Ki [10]: 0.56 nM

Structure (SMILES): Cc1ccc(NC(=O)Nc2nc3nn(C)cc3c3nc(-c4ccco4)nn23)cc1
Ratio [1]: 2360
Ratio [2]: 974
IC50 [11]: 4.6 nM
Ki [12]: 731 nM
Ki [13]: 110 nM
Ki [14]: 302 nM
Ki [15]: 0.31 nM

Structure (SMILES): CCCCn1cc2c(nc(NC(=O)Nc3ccc(C(F)(F)F)cc3)n3nc(-c4ccco4)nc23)n1
Ratio [1]: 486
Ratio [2]: 181
Ki [16]: 130 nM
Ki [17]: 350 nM
Ki [18]: 0.72 nM
Ki [19]: 31 nM

Structure (SMILES): Cn1cc2c(nc(NC(=O)Nc3ccc(F)cc3)n3nc(-c4ccco4)nc23)n1
Ratio [1]: 2060
Ratio [2]: 665
IC50 [24]: 3 nM
Ki [25]: 226 nM
Ki [26]: 0.34 nM
Ki [27]: 700 nM
Ki [28]: 120 nM

More lines, now with the values ahead:

Ratio [1]: 1950
Ratio [2]: 238
Ki [3]: 50 nM
Ki [4]: 148 nM
Ki [5]: 0.21 nM
Ki [6]: 409 nM
Structure (SMILES): CCCCn1cc2c(nc(NC(=O)Nc3ccccc3)n3nc(-c4ccco4)nc23)n1

Ratio [1]: 2000
Ratio [2]: 425
Ki [20]: 160 nM
Ki [21]: 85 nM
Ki [22]: 0.2 nM
Ki [23]: 400 nM
Structure (SMILES): CCn1cc2c(nc(NC(=O)Nc3ccc(Cl)cc3)n3nc(-c4ccco4)nc23)n1
